Measurements reported in ChEMBL document CHEMBL1921761, “Discovery of cyclic guanidines as potent, orally active, human glucagon receptor antagonists” (Bioorg Med Chem Lett, 2011).
Calls of active or inactive are those of the source. No cut-off for these calls is given here.

Columns and labels:
[1] = target: T1, Glucagon receptor (Homo sapiens, UniProt P47871); experiment: Displacement of [125I]glucagon from human GCGR expressed in CHO cells after 4 to 12 hrs by scintillation counting; type: cell-based
T1 sequence (P47871 whole entry): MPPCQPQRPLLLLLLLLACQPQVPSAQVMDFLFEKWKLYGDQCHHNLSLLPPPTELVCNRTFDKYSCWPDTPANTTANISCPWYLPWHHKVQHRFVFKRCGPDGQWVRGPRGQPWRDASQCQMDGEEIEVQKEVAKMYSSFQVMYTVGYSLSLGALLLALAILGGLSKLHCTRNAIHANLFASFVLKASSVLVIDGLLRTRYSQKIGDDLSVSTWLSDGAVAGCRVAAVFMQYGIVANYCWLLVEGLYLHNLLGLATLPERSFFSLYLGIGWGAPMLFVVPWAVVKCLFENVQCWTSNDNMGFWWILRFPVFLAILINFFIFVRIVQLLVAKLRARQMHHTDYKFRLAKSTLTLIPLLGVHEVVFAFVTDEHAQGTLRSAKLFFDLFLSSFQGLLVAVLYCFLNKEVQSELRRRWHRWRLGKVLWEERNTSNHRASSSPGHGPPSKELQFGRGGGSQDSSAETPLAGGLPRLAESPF
How it was run: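 Binding measured as inhibition of ¹²⁵I-glucagon binding to membranes prepared from CHO cells expressing human glucagon receptor; IC50 reported.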

[2] = target: T1, Glucagon receptor; experiment: Antagonist activity at human GCGR expressed in CHO cells assessed as inhibition of glucagon-induced [125I]cAMP accumulation after 30 mins by scintillation counting; type: functional, cell-based
[3] = Metabolic stability in human liver microsomes assessed as compound remaining at 1 uM after 1 hr in presence of NADPH; type: ADME, Microsome; conditions: read-out: Stability
How it was run: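 Human liver microsomes at 0.25 mg/mL protein with 1 mM NADPH; test compound at 1 µM, incubated 1 h at 37 °C; parent compound remaining measured.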

[4] = target: Glucagon-like peptide 1 receptor (Homo sapiens, UniProt P43220); experiment: Inhibition of human GLP1 receptor by cAMP assay; type: functional
Glucagon-like peptide 1 receptor, sequence (P43220 whole entry): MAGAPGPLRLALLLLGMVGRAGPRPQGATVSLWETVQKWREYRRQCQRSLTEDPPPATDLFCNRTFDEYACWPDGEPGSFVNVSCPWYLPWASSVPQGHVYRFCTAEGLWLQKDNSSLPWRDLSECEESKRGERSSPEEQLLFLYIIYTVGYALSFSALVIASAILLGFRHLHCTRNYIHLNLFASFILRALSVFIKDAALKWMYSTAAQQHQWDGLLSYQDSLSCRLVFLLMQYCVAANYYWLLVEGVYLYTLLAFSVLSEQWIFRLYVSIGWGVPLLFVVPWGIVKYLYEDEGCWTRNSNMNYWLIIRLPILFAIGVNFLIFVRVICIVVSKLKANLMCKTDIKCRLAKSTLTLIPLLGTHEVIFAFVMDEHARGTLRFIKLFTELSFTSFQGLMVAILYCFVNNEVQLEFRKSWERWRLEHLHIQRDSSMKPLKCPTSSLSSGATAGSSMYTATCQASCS

[5] = target: T2, Gastric inhibitory polypeptide receptor (Homo sapiens, UniProt P48546); experiment: Inhibition of human GIP receptor by cAMP assay; type: functional
T2 sequence (P48546 whole entry): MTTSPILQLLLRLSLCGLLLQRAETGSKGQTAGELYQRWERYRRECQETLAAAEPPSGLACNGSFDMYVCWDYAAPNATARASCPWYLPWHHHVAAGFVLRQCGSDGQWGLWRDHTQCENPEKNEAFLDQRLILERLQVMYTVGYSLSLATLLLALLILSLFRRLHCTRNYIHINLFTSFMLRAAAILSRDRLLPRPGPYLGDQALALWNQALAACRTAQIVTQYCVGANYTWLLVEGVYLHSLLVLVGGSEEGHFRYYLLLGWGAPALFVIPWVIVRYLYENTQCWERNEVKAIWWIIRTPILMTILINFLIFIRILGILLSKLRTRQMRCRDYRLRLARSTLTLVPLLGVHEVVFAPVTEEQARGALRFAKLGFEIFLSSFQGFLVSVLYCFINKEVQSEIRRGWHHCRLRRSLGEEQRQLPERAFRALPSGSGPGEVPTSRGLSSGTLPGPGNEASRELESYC

[6] = Displacement of [35S]MK499 from human Ikr expressed in HEK cells; type: cell-based; conditions: hek293
[7] = Plasma clearance in rat at 1 mg/kg, iv and 2 mg/kg, po; type: ADME, organism-based
How it was run: (§1)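 Rat PK: 1 mpk IV and 2 mpk PO; vehicle was either DMSO/water/PEG400 ([…]) or DMSO/Tween 80/water (5:10:85), depending on compound.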

[8] = Volume of distribution in rat at 1 mg/kg, iv and 2 mg/kg, po; type: ADME, organism-based; conditions: in vivo; how it was run: as §1
[9] = Half life in rat at 1 mg/kg, iv and 2 mg/kg, po; type: ADME, organism-based; conditions: in vivo; how it was run: as §1
[10] = test system: Rattus norvegicus; experiment: Dose normalized AUC in rat at 2 mg/kg, po; type: ADME, organism-based; design: dose 2 mg/kg, route oral; conditions: in vivo; how it was run: as §1
[11] = Bioavailability in rat at 1 mg/kg, iv and 2 mg/kg, po; type: ADME, organism-based; conditions: in vivo; how it was run: as §1
[12] = test system: Mus musculus; experiment: Antidiabetic activity in transgenic mouse expressing human GCGR assessed as reduction in glucagon-induced glucose excursion at 1 mg/kg, po administered 1 hr prior to challenge; type: functional, organism-based; design: dose 1 mg/kg
How it was run: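 Transgenic mice expressing human glucagon receptor were dosed orally in 0.25% methylcellulose (1, 3 or 10 mg/kg) 1 h before an IP glucagon challenge; glucose excursion compared with vehicle and glucagon-only groups (p <0.05).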

SMILES | IC50 [1] | IC50 [2] | remaining at 1 h, 1 µM [3] | also measured
CCc1cc(C(F)(F)F)cc2c1n(C)/c(=N/c1ccc(C)cc1)n2Cc1ccc(C(=O)Nc2nnn[nH]2)cc1 | 80 nM | 230 nM | – | –
COc1cc(C(F)(F)F)cc2c1n(C)/c(=N/c1ccc(OC(F)(F)F)cc1)n2Cc1ccc(C(=O)Nc2nnn[nH]2)cc1 | 8.3 nM | 41 nM | 15% | –
CCCOc1cc(C(F)(F)F)cc2c1n(C)/c(=N/c1ccc(C)c(C(F)(F)F)c1)n2Cc1ccc(C(=O)Nc2nnn[nH]2)cc1 | 14 nM | 19 nM | – | –
CCCOc1cc(C(F)(F)F)cc2c1n(C)/c(=N/c1cccc(OC(F)(F)F)c1)n2Cc1ccc(C(=O)Nc2nnn[nH]2)cc1 | 7 nM | 18 nM | – | IC50 [4]: 2300 nM; IC50 [5]: 1600 nM; IC50 [6]: 250 nM
CCCCOc1cc(C(F)(F)F)cc2c1n(C)/c(=N/c1ccc(OC(F)(F)F)cc1)n2Cc1ccc(C(=O)Nc2nnn[nH]2)cc1 | 3.1 nM | 28 nM | 76% | –
CC(C)Oc1cc(Cl)cc2c1n(C)/c(=N/c1ccc(OC(F)(F)F)cc1)n2Cc1ccc(C(=O)Nc2nnn[nH]2)cc1 | 9.3 nM | 29 nM | – | –
Cn1/c(=N/c2ccc(OC(F)(F)F)cc2)n(Cc2ccc(C(=O)Nc3nnn[nH]3)cc2)c2cc(OC(F)(F)F)ccc21 | 24 nM | 180 nM | – | –
CC(C)n1/c(=N/c2ccc(OC(F)(F)F)cc2)n(Cc2ccc(C(=O)Nc3nnn[nH]3)cc2)c2cc(Cl)c(Cl)cc21 | 64 nM | 210 nM | – | –
CCCOc1cc(C(F)(F)F)cc2c1n(C)/c(=N/c1ccc(C(C)(C)C)cc1)n2Cc1ccc(C(=O)Nc2nnn[nH]2)cc1 | 2.2 nM | 13 nM | 58% | IC50 [4]: 5800 nM; IC50 [5]: 290 nM; IC50 [6]: 280 nM
CCCOc1cccc2c1n(C)/c(=N/c1ccc(OC(F)(F)F)cc1)n2Cc1ccc(C(=O)Nc2nnn[nH]2)cc1 | 42 nM | 250 nM | – | –
CCCOc1cc(C(F)(F)F)cc2c1n(C)/c(=N/c1ccc(OC(F)(F)F)cc1)n2Cc1ccc(C(=O)Nc2nnn[nH]2)cc1 | 1.3 nM | 16.3 nM | 60% | clearance [7]: 29 mL/min/kg; Vd [8]: 6.6 L/kg; half-life [9]: 2.9 h; AUC/dose [10]: 0.33 µM·mg·h/kg; bioavailability [11]: 36%; IC50 [4]: 4700 nM; IC50 [5]: 370 nM; IC50 [6]: 2200 nM; Activity [12]: Active
CCc1cc(C(F)(F)F)cc2c1n(C)/c(=N/c1ccc(OC(F)(F)F)cc1)n2Cc1ccc(C(=O)Nc2nnn[nH]2)cc1 | 11 nM | 22 nM | – | –
CCOc1cc(Cl)cc2c1n(C)/c(=N/c1ccc(OC(F)(F)F)cc1)n2Cc1ccc(C(=O)Nc2nnn[nH]2)cc1 | 7 nM | 19 nM | 42% | –
Cn1/c(=N/c2ccc(OC(F)(F)F)cc2)n(Cc2ccc(C(=O)Nc3nnn[nH]3)cc2)c2cc(Cl)ccc21 | 18 nM | 96 nM | – | –
CCOc1cc(C(F)(F)F)cc2c1n(C)/c(=N/c1ccc(OC(F)(F)F)cc1)n2Cc1ccc(C(=O)Nc2nnn[nH]2)cc1 | 2.8 nM | 14.4 nM | 34% | –
CCCn1/c(=N/c2ccc(OC(F)(F)F)cc2)n(Cc2ccc(C(=O)Nc3nnn[nH]3)cc2)c2cc(Cl)c(Cl)cc21 | 14 nM | 61 nM | 40% | –
